Published values gathered from unrelated publications.
Compare with care: the assays were run in different laboratories.
Cell line: A549
Effect on: cell growth or viability

| SMILES | test | conditions | IC50 |
| --- | --- | --- | --- |
| C=CC(=O)Nc1cc(Nc2nc(N3CCOCC3)c3sccc3n2)c(OC)cc1N(C)CCN(C)C | MTT | – | > 50 µM |
| O=C(N/N=C/c1cccn1CCCN1CCCCC1)Nc1cc2c(Nc3ccc(F)c(Cl)c3)ncnc2cc1O[C@H]1CCOC1 | MTT | 72 h | 2.44 µM |
| C=CC(=O)N1CCC[C@@H](n2nc(-c3ccc(Oc4ccccc4)cc3)c3c(N)ncnc32)C1 | – | – | > 10 µM |
| C=CC(=O)Nc1cc(Nc2nc(N3CCc4sccc4C3)c3cccnc3n2)c(OC)cc1N1CCN(CCO)CC1 | MTT | – | 5.31 µM |
| Nc1ccn([C@@H]2O[C@H](CO)[C@@H](O)C2(F)F)c(=O)n1 | CCK-8 | 72 h | 0.0151 µM |
| Oc1ncnc2cc(Nc3nc(-c4ccc(F)cc4)cs3)ccc12 | MTT | – | 19 µM |
| CC(C)C[C@H](NC(=O)[C@H](Cc1ccccc1)NC(=O)c1cnccn1)B(O)O | ATP luminescence | – | 0.02 µM |
| COc1cc([C@@H]2c3cc4c(cc3[C@@H](O[C@@H]3O[C@@H]5CO[C@@H](C)O[C@H]5[C@H](O)[C@H]3O)[C@H]3COC(=O)[C@H]23)OCO4)cc(OC)c1O | MTT | 72 h | 2 µM |
| COc1c(C)cnc(COc2ccc(NC(=O)Nc3ccc(Cl)c(C(F)(F)F)c3)cc2)c1C | MTT | 72 h | 6.63 µM |
| O=C(Nc1nnnn1C1CCCCC1)c1ccc2ccccc2c1 | – | 48 h | 1.12 µM |
| COc1cc2ncnc(Nc3ccc(F)c(Cl)c3)c2cc1NC(=O)N/N=C/CN1CCN(C)CC1 | MTT | 72 h | 6.6 µM |
| Cc1ccc(-c2nn(-c3ccc(S(C)(=O)=O)cc3)cc2/C=N\N=c2/[nH]c(-c3ccc([N+](=O)[O-])cc3)cs2)cc1 | MTT | 48 h | 57.6 µM |
| COc1ccccc1CCCNCC(O)COc1cccc2[nH]c3ccccc3c12 (stereo not shown) | CCK-8 | 72 h | 11.8 µM |
| CC1=C(O)C(=O)C=C2C1=CC=C1[C@@]2(C)CC[C@@]2(C)[C@@H]3C[C@](C)(C(=O)OCCCCCO)CC[C@]3(C)CC[C@]12C | MTT | 48 h | > 100 µM |
| CCN(CC)CCn1cccc1/C=N/NC(=O)Nc1cc2c(Nc3ccc(F)c(Cl)c3)ncnc2cc1OC | MTT | 72 h | 0.43 µM |
| O=C1NC(=NCc2cccs2)S/C1=C\c1ccc2ncccc2c1 | – | – | > 10 µM |
| CCOc1cc(OCC)cc(C(=O)O[C@@H]2CN3Cc4c(cc5c(c4OC)OCO5)[C@@]24C=C[C@H](OC)C[C@@H]34)c1 | WST-1 | – | > 10 µM |
| O=C1Nc2ccc(Br)cc2/C1=N/NC(=O)c1cc2ccccc2[nH]1 | – | – | 16 µM |
| O=C(NCCc1ccccc1)NNC(=O)c1ccc(Nc2nccc(-c3cccnc3)n2)cc1 | MTT | – | 23.7 µM |
| COc1c(C)cnc(COc2ccc(NC(=O)Nc3cc(F)cc(F)c3)cc2)c1C | MTT | 72 h | 10.2 µM |
| COc1ccccc1/C=C/CNCC(O)COc1ccc2[nH]c3ccccc3c2c1 (stereo not shown) | CCK-8 | 72 h | 9.1 µM |
| COc1cccc(Oc2ccccc2NC(=O)CNC(=O)c2c(C)cc(C)cc2C)c1 | – | – | 4.7 µM |
